# Test results: ChEMBL document CHEMBL1135232, “Synthesis and antiplatelet activity of gemfibrozil chiral analogues” (Bioorg Med Chem Lett, 2002)
# Tests used:
# Format in all cases: functional
# Homo sapiens [1] = organism: Homo sapiens; experiment: Compound concentration that cause 50% inhibition of human platelet aggregation by COL/EPI cartridges
# Summary of the method: (§1)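 Human whole blood drawn by forearm venipuncture into 3.8% (0.129 M) buffered sodium citrate (1:9 anticoagulant:blood). Aliquots incubated with compound (in 0.1 N NaOH/water 1:10; final 1–5 mM) 37 °C, 30 min, then loaded into PFA-100 cartridge (collagen/epinephrine or collagen/ADP). Closure time read in seconds; % inhibition calculated against vehicle-treated control blood.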
# Homo sapiens [2] = organism: Homo sapiens; experiment: Compound was evaluated for the inhibitory activity against human platelet aggregation by COL/ADP cartridges at a concentration of 4 x 10 e-3 M; details: for inhibition at 4000 µM: Homo sapiens; summary of the method: as §1
# Homo sapiens [3] = organism: Homo sapiens; experiment: Compound was evaluated for the inhibitory activity against human platelet aggregation by COL/ADP cartridges at a concentration of 3 x 10 e-3 M; details: for inhibition at 3000 µM: Homo sapiens; summary of the method: as §1
# Homo sapiens [4] = organism: Homo sapiens; experiment: Compound was evaluated for the inhibitory activity against human platelet aggregation by COL/ADP cartridges at a concentration of 1 x 10 e-3 M; summary of the method: as §1
# Homo sapiens [5] = organism: Homo sapiens; experiment: Compound was evaluated for the inhibitory activity against human platelet aggregation by COL/ADP cartridges at a concentration of 2 x 10 e-3 M; summary of the method: as §1
# Homo sapiens [6] = organism: Homo sapiens; experiment: Compound was evaluated for the inhibitory activity against human platelet aggregation by COL/ADP cartridges at a concentration of 5 x 10 e-3 M; details: for inhibition at 5000 µM: Homo sapiens; summary of the method: as §1
SMILES,IC50 (Homo sapiens [1]; Homo sapiens) [µM],IC50 (Homo sapiens [1]) [µM],inhibition at 4000 µM (Homo sapiens [2]) [%],inhibition at 3000 µM (Homo sapiens [3]) [%],inhibition at 1000 µM (Homo sapiens [4]) [%],inhibition at 2000 µM (Homo sapiens [5]) [%],inhibition at 5000 µM (Homo sapiens [6]) [%],Inhibition (Homo sapiens [2]) [%],Inhibition (Homo sapiens [3]) [%],Inhibition (Homo sapiens [6]) [%]
CC(=O)Oc1ccccc1C(=O)O [ASPIRIN],50,,6.76,0,0,0,17.1,,,
"CCC(CCCOc1cc(C)ccc1C)C(=O)O (single isomer, unassigned; (+))",,4120,,,,,,0,0,100
Cc1ccc(C)c(OCCCC(C)(C)C(=O)O)c1 [GEMFIBROZIL],2670,,100,17,0,2.5,100,,,
CCC(CCCOc1cc(C)ccc1C)C(=O)O (stereo in doubt; 5b),2420,,,,0,0,,5.51,3.3,2.57

# Now from value to compound, other results behind:
IC50 (Homo sapiens [1]; Homo sapiens) [µM],IC50 (Homo sapiens [1]) [µM],SMILES,inhibition at 4000 µM (Homo sapiens [2]) [%],inhibition at 3000 µM (Homo sapiens [3]) [%],inhibition at 1000 µM (Homo sapiens [4]) [%],inhibition at 2000 µM (Homo sapiens [5]) [%],inhibition at 5000 µM (Homo sapiens [6]) [%],Inhibition (Homo sapiens [2]) [%],Inhibition (Homo sapiens [3]) [%],Inhibition (Homo sapiens [6]) [%]
,2610,"Cc1ccc(C)c(OCCCC(C)C(=O)O)c1 (single isomer, unassigned; (-))",,,,,,,0,100
,2470,Cc1ccc(C)c(OCCCC(C)C(=O)O)c1 (stereo in doubt; 5a),,,,,,4.39,0.49,24.39
3090,,"Cc1ccc(C)c(OCCCC(C)C(=O)O)c1 (single isomer, unassigned; (+))",,,0,0,,0,0.97,5.36
